Residues, ends and D or L forms follow the SMILES beside them.
Key:
[1] = test system: MCF-7 cells; experiment: Microinjection and time-lapse video microscopy, MCF-7; format: cell-based
Method in brief: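 MCF-7 cells are synchronized 48 h in 0.1% FCS, then released with 10% serum. At 20 h post-release, cells are microinjected in PBS with 70 kDa FITC-dextran (1 μg μL−1) plus peptide (50 μM) or GST-fusion protein (1 μg μL−1). Controls are FITC-dextran alone or non-injected cells. Time-lapse images every 30 min; first mitosis scored for abnormality and duration. Fisher's exact test.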

[2] = test system: CtBP1 homodimerization (CtBP1 fused to 434 repressor); experiment: CtBP1 reverse two-hybrid system; format: cell-based; conditions: for Target (homodimerization disrupted in RTHS): CtBP1 and CtBP2 RTHS, SICLOPPS; for Rank (top 3 CtBP1/CtBP2 inhibitors identified by SICLOPPS): ranked by drop spotting, CtBP1/CtBP2 RTHS
Method in brief: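 E. coli reverse two-hybrid hosts carry SICLOPPS cyclic peptide library plasmids; only clones whose peptide disrupts CtBP homodimerization survive on selective media. For CtBP1, 104 surviving colonies were picked, and their plasmids were isolated and retransformed into the CtBP1 RTHS. For drop-spotting, 2.5 μL of serial cell dilutions go onto selective plates with and without […].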

[3] = test system: CtBP1/CtBP2 dimerization (CFP–CtBP1, YFP–CtBP2) in COS-7 cells; experiment: CtBP cellular compartmentalization assay; format: cell-based; conditions: 100 μM
Method in brief: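 COS-7 cells transfected with CFP–CtBP1 (pSCFP3A-based) and YFP–CtBP2 (pSYFP2-based) expression vectors. Test compound as TAT conjugate (100 μM) or 100 μM TAT added to medium. Expression and co-localization were imaged by fluorescence microscopy, and cells were scored by line analysis for cytoplasmic CFP–CtBP1, with cell numbers counted. Fisher's exact test on contingency tables versus TAT-treated cells.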

[4] = test system: MCF-7 cells; experiment: Time-lapse video microscopy, peptide in medium, MCF-7; format: cell-based
Method in brief: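 Cell-penetrating peptide or TAT alone goes into the medium of asynchronous MCF-7 cultures, imaged by time-lapse microscopy every 30 min for 65 h. Each cell's first mitosis is scored for abnormality (prolonged rounding, failed cytokinesis, death), with time in mitosis per cell. Total cell number increase is taken over the first 48 h. Fisher's exact test; experiments repeated at least twice.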

[5] = test system: MCF-7 cells; experiment: Micronuclei assay, MCF-7; format: cell-based; conditions: up to 100 μM TAT; 48 h; >400 cells scored
Method in brief: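 Peptides are added to the medium of asynchronous MCF-7 cultures, and cells are fixed after 48 h for micronuclei counting, with >400 cells scored per point. Data are mean ± SEM of triplicate wells from a representative of at least two independent experiments. One-way ANOVA with Tukey's post hoc test.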

[6] = test system: MDA-MB-453 cells; experiment: Microinjection and time-lapse video microscopy, MDA-MB-453; format: cell-based; conditions: microinjected 50 μM
[7] = test system: lactate dehydrogenase; experiment: Lactate dehydrogenase activity; format: biochemical; conditions: at concentrations of up to 100 μM
[8] = test system: CtBP2 homodimerization (CtBP2 fused to 434 repressor); experiment: CtBP2 reverse two-hybrid system; format: cell-based; conditions: arabinose-induced peptide production; 50 μM IPTG; minimal (selective) media
[9] = biological target: CtBP1 (His–CtBP1) (Homo sapiens, UniProt Q13363); experiment: FRET-based CtBP1/NADH-binding assay
[10] = test system: GST–CtBP1 / His–CtBP1; experiment: GST pull down assay; format: biochemical; conditions: presence of NADH; 50 mM Tris–HCl pH 7.2 pull-down buffer
Method in brief: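 Recombinant GST-CtBP1 and His-CtBP1 are expressed in E. coli and purified on glutathione or nickel resin, with 30 min 0.25 mM pyruvate on-resin to oxidize bound NADH. 10 mg mL−1 bacterial lysate blocks nonspecific binding.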

[11] = test system: breast cancer cells; conditions: ref [31]; cited from earlier work
[12] = test system: CtBPs; conditions: high concentrations of MTOB; ref [37]; cited from earlier work
[13] = test system: colon cancer cells; conditions: ref [36]; cited from earlier work
[14] = test system: His–CtBP1; experiment: Size exclusion chromatography of His–CtBP1; format: biochemical; conditions: increasing concentrations of NADH; Superdex 200, PBS

GST–CtBP^DD: construct encoding the central dimerization domain (110–359) of CtBP2
Cells with aberrant mitosis phenotype ([1]; protein injected at 1 μg μL−1 in PBS, MCF-7 (Fig. 7e)): 45% | Time in mitosis (in words) ([1]; protein injected at 1 μg μL−1 in PBS, MCF-7 (Fig. 7f)): increased the time in mitosis, in line with that observed in CP61-treated cells

SGW PLSTWY (head to tail) [CP68]
Target (homodimerization disrupted in RTHS) [2]: CtBP1/CtBP2 | Rank (top 3 CtBP1/CtBP2 inhibitors identified by SICLOPPS) [2]: 2

GRKKRRQRRRPPQ [TAT]
Nuclear co-localization of CtBPs [3]: showed the expected co-localization with YFP–CtBP2 in the nucleus | Increase in cell numbers ([4]; 50 μM, 48 hours): 111% | Cells containing micronuclei [5]: Approximately 7%

CSCC[C@@H]1NC(=O)[C@H](CCCNC(=N)N)NC(=O)[C@H](C(C)C)NC(=O)[C@H](C(C)C)NC(=O)[C@H]([C@@H](C)O)NC(=O)[C@H](Cc2c[nH]c3ccccc23)NC(=O)CNC(=O)[C@H](CO)NC(=O)[C@H](Cc2ccc(O)cc2)NC1=O [CP61] (cyclo(GWTVVRMYS))
Length of time in mitosis (in words) ([6]; MDA-MB-453 (Fig. 8b)): did not affect the length of time MDA-MB-453 cells spent in mitosis | Percentage of mitoses that were aberrant (in words) ([6]; MDA-MB-453, P > 0.05 compared to control-injected): did not significantly affect the percentage of mitoses that were aberrant | Mitoses that were aberrant ([1]; microinjected 50 μM, MCF-7, control-injected 10.2%, P < 0.0001 (Fig. 8a)): 50.8% | Mean length of time in mitosis ([1]; microinjected 50 μM, MCF-7, control-injected 1.9 h (Fig. 8b)): 4 h | Effect on activity of lactate dehydrogenase [7]: no effect | Survival on selective media / disruption of CtBP2 homodimerization [8]: Restoration of growth with arabinose | Target (homodimerization disrupted in RTHS) [2]: CtBP1/CtBP2 | Survival on selective media / disruption of CtBP1 homodimerization ([2]; arabinose-induced peptide production, 50 μM IPTG, minimal (selective) media): Restoration of growth with arabinose | Rank (top 3 CtBP1/CtBP2 inhibitors identified by SICLOPPS) [2]: 1 | Reduction of NADH-dependent FRET signal (CtBP1–NADH interaction) ([9]; excitation 285 nm, emission 425 nm, 300 nM His–CtBP1, room temperature): reduced upon addition of CP61, in a dose-dependent manner | Mechanism of inhibition of NADH-binding ([9]; maximum FRET signal at saturating NADH reduced in a CP61-dependent manner): allosteric mechanism for inhibition of NADH-binding | Concentration inhibiting the cellular function of CtBPs ([4]; in cells (discussion summary)): 50 µM | Disruption of NADH-dependent association between GST–CtBP1 and His–CtBP1 [10]: disrupted

CSCCC(=O)C(=O)O [MTOB, 2-keto-4-methylthiobutyrate]
Repression of multiple CtBP-targeted genes [11]: reverse the repression of multiple CtBP-targeted genes in breast cancer cells | Recruitment of CtBPs to target promoters [12]: inhibiting the recruitment of CtBPs to target promoters | Repression of pro-apoptotic gene BIK [13]: reverse the repression of the pro-apoptotic gene BIK in colon cancer cells

SGW RLIRLY (head to tail) [CP65]
Target (homodimerization disrupted in RTHS) [2]: CtBP1/CtBP2 | Rank (top 3 CtBP1/CtBP2 inhibitors identified by SICLOPPS) [2]: 3

NC(=O)C1=CN([C@@H]2O[C@H](COP(=O)(O)OP(=O)(O)OC[C@H]3O[C@@H](n4cnc5c(N)ncnc54)[C@H](O)[C@@H]3O)[C@@H](O)[C@H]2O)C=CC1 [NADH]
Monomer to dimer shift of CtBP1 [14]: shifted to a peak corresponding to dimeric CtBP1 in a dose-dependent manner

From paper PMC6237275 (Chemical science, 2013)
